This is an account of results in ChEMBL document CHEMBL2203250, “Synthesis and evaluation of 3-¹²³I-iodo-5-[2-(S)-3-pyrrolinylmethoxy]-pyridine (niodene) as a potential nicotinic α4β2 receptor imaging agent” (Bioorg Med Chem Lett, 2012).

The test system of series [1] is Nucleic Acid. Kind of series: Ratio of drug uptake in thalamus to cerebellum in Sprague-Dawley rat brain at 2 uCi/umol after 60 mins by autoradiographic analysis. Type of series: ADME, tissue-based. The note with it: in vivo, 1 h.
The test system of series [2] is Nucleic Acid. Kind of series: Ratio of drug uptake in cortex to cerebellum in Sprague-Dawley rat brain at 0.1 Ci/umol after 60 mins by autoradiographic analysis. Type of series: ADME, tissue-based. The note with it: in vivo, 1 h.
Series [3] concerns Nucleic Acid. Description: Ratio of drug uptake in thalamus to cerebellum in Sprague-Dawley rat brain at 0.1 Ci/umol after 60 mins by autoradiographic analysis. It is filed as ADME, tissue-based. Conditions: in vivo, 1 h.
In series [4] the target is T1, Neuronal acetylcholine receptor; alpha4/beta2 (Rattus norvegicus) (UniProt P09483+P12390). Description: Ratio of nifene Ki to compound Ki for rat alpha4beta2 nAChR. It is filed as protein-complex assay.
In series [5] the target is T1, Neuronal acetylcholine receptor; alpha4/beta2 (Rattus norvegicus). Kind of series: Binding affinity to alpha4beta2 nAChR in Sprague-Dawley rat cerebellum at 0.1 Ci/umol after 60 mins by autoradiographic analysis. Type of series: protein-complex assay. Conditions: tested as the 123I-labelled form. The method, boiled down: (§1)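 Frozen rat brain sections were thawed for about 15 min at ambient temperature. They were preincubated 10 min in 120 mM Tris HCl with 5 mM NaCl, 5 mM KCl, 2.5 mM CaCl2 and 1 mM MgCl2, pH 7.4, then incubated with 5 nM 123I-niodene at 37 °C for 60 min. […] Sections were washed in ice-cold buffer and exposed to phosphor screens for at least 16 h. Regional binding was read as DLU/mm²; n ≥5 sections, mean and SD.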

Series [6] shares this target. Kind of series: Binding affinity to alpha4beta2 nAChR in Sprague-Dawley rat cortex at 0.1 Ci/umol after 60 mins by autoradiographic analysis. Conditions: tested as the 123I-labelled form. The method, boiled down:
as §1

Series [7] has the same target. Kind of series: Binding affinity to alpha4beta2 nAChR in Sprague-Dawley rat thalamus at 0.1 Ci/umol after 60 mins by autoradiographic analysis. It is filed as protein-complex assay. The note with it: tested as the 123I-labelled form. The method, boiled down: as §1
Series [8] shares this target. Kind of series: Displacement of [18F]nifene from alpha4beta nAChR in Sprague-Dawley rat subiculum at 10 nM after 60 mins by autoradiographic analysis. Type of series: protein-complex assay. The method, boiled down: (§2)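 Rat brain slices were preincubated 10 min in Tris HCl buffer with salts, pH 7.4. […] Slices got two 1-min ice-cold Tris HCl washes and a cold water rinse, then overnight phosphor-screen exposure. Regional binding was read as DLU/mm² and expressed relative to cerebellum.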
On the technique in general: In a radioligand displacement assay an active substance lowers the binding of a labelled ligand.

Series [9] has the same target. Description: Displacement of [18F]nifene from alpha4beta nAChR in Sprague-Dawley rat striatum at 10 nM after 60 mins by autoradiographic analysis. Type of series: protein-complex assay. The method, boiled down: as §2
The target is the same in series [10]. Kind of series: Displacement of [18F]nifene from alpha4beta nAChR in Sprague-Dawley rat frontal cortex at 10 nM after 60 mins by autoradiographic analysis. Type of series: tissue-based. The method, boiled down: as §2
Series [11] shares this target. Kind of series: Displacement of [18F]nifene from alpha4beta nAChR in Sprague-Dawley rat thalamus at 1 uM after 60 mins by autoradiographic analysis. Type of series: protein-complex assay. The method, boiled down: as §2
For series [12] the target is unchanged. Kind of series: Displacement of [18F]nifene from alpha4beta nAChR in Sprague-Dawley rat thalamus at 10 nM after 60 mins by autoradiographic analysis. Type of series: protein-complex assay. The method, boiled down:
as §2

In series [13] the target is Neuronal acetylcholine receptor; alpha4/beta2 (Rattus norvegicus, UniProt P09483+P12390). Description: Displacement of [3H]cytisine from alpha4beta2 nAChR in rat brain homogenate. Type of series: tissue-based. The method, boiled down:
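Male Sprague–Dawley rat cerebrum was homogenized, washed twice by centrifugation at 40,000g and resuspended. It was incubated with 1 nM 3H-cytisine and competitor (10^-10 to 10^-3 M) in 50 mM Tris, pH 7.0, with 120 mM NaCl, 5 mM KCl, 1 mM MgCl2 and 2.5 mM CaCl2, at 2 °C for 75 min. […] The assay was filtered, and filters were washed in cold buffer and scintillation-counted.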

Active and inactive are the calls of the source. The rule behind the calls is not given here. Some results are limits rather than exact numbers.

Sequence of Neuronal acetylcholine receptor; alpha4/beta2 (P09483 whole entry): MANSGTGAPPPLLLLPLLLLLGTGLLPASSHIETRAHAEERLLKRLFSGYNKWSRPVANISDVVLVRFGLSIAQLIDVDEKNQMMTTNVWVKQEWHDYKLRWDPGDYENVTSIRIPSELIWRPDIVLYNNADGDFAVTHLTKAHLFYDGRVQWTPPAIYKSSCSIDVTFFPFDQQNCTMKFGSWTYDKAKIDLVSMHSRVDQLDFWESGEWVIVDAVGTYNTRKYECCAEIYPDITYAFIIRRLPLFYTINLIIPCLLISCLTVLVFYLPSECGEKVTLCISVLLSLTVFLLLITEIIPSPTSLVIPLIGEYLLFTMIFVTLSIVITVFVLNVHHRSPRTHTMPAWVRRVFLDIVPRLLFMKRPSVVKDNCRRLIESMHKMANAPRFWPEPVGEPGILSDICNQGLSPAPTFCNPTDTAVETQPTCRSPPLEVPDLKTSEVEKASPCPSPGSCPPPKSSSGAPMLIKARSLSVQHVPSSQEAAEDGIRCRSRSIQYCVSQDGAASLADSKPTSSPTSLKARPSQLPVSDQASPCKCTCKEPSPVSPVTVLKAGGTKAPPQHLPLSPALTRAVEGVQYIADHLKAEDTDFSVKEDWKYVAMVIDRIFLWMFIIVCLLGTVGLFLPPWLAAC
Sequence of Neuronal acetylcholine receptor; alpha4/beta2 (P12390 whole entry): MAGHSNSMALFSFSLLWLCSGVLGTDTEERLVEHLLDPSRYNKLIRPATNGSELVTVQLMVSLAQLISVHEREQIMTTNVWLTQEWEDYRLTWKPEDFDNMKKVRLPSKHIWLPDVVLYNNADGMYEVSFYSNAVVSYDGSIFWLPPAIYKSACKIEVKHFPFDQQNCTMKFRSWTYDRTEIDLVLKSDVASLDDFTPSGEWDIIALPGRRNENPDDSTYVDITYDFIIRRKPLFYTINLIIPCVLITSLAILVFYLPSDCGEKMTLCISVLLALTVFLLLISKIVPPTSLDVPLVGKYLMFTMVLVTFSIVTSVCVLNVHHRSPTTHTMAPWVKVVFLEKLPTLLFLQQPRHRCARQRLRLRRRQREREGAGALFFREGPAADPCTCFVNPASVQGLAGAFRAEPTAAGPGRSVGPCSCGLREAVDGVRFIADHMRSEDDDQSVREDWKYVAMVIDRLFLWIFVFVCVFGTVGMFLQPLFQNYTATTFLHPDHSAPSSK

With `[18F]c1ncccc1OC[C@@H]1C=CCN1`, the Ratio in series [1] is 7.3.

With `[123I]c1cncc(OC[C@@H]2C=CCN2)c1`, the Ratio in [2] came out at 1.6; in [3] it was 4.

In the case of `Ic1cncc(OC[C@@H]2C=CCN2)c1`, the Ratio Ki in series [4] came out at 2. The outcome in series [5] was inactive. In addition, the outcome in series [6], in series [7], in [8], in series [9] and in series [10] was Active. Also, the results for the Activity in series [11] and in [12] were over 80% and over 65%, respectively.

Regarding `CN1CCC[C@H]1c1cccnc1`, the outcome in series [8], in [9] and in series [10] was Active. The molecule further yielded an Activity in series [12] of 24%.

In [13], `Fc1ncccc1OC[C@@H]1C=CCN1` yielded an inhibition constant (Ki) of 0.5 nM.

In general, Ki refers to the dissociation constant of the complex between target and ligand, obtained from inhibition or displacement. A higher Ki goes with lower affinity.
